According to PubChem BioAssay:
Activity calls are given as the source filed them.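 The calls were made as follows, unless noted: active = NADPH fluorescence slope more negative than the mean of all samples by about 3 SD, 99.7% confidence; inactive = the rest.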

Columns and labels:
[1] = inhibitors of TNFa-induced NFkB p65 translocation, primary screen, imaging, HUVEC, MLSMR starter and 10KST1 sets (AID 438;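 active = inhibition above 20% together with a positive visual image hit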;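 also: compound added about 3h40 before a 20 min TNFalpha stimulation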;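 as to inhibition: signal is the nuclear over cytoplasmic p65 intensity ratio per well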); conditions: HUVEC TNFa-induced p65 nuclear translocation; cell count: measured here: nuclei count (cytotoxicity indicator), at 2.08 µM; inhibition: at 2 µM, stronger effect = higher value, 0% TNFa-plus-vehicle, 100% no-TNFa wells
[2] = inhibitors of E-selectin induction by TNFa, primary screen, imaging, HUVEC, immunofluorescence, MLSMR starter and 10KST1 sets (AID 487;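 active = visually confirmed hit in the image check and inhibition above 20%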;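 as to inhibition: signal is fraction of cell area covered by stained E-selectin grains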;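 as to nuclei count: 100% = median nuclei count of all wells on the same plate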); conditions: HUVEC TNFalpha-induced E-selectin immunofluorescence imaging, at 2 µM; inhibition: stronger effect = higher value; nuclei count: measured here: cell number, toxicity
[3] = DUSP6 inhibitors restoring Erk phosphorylation by chemical complementation, primary imaging in DUSP6-transfected HeLa (AID 609;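 active = compounds giving at least 50% inhibition in the cell-based MKP-3 phosphatase rescue imaging test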;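 as to inhibition: phospho-Erk level distribution per well compared with pooled transfected vehicle control wells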); conditions: HeLa MKP-3 transfected, phospho-Erk imaging KS statistic, at 10 µM, cells stimulated with TPA for 15 min
[4] = molecular target: Dual specificity protein phosphatase 6 (Homo sapiens) (UniProt Q16828); assay: as above; conditions: HeLa MKP-3 transfected, phospho-Erk imaging KS statistic; at 10 µM; stronger effect = higher value; cells stimulated with TPA for 15 min
Chain of Dual specificity protein phosphatase 6 (Homo sapiens) (Q16828 whole entry, looked up): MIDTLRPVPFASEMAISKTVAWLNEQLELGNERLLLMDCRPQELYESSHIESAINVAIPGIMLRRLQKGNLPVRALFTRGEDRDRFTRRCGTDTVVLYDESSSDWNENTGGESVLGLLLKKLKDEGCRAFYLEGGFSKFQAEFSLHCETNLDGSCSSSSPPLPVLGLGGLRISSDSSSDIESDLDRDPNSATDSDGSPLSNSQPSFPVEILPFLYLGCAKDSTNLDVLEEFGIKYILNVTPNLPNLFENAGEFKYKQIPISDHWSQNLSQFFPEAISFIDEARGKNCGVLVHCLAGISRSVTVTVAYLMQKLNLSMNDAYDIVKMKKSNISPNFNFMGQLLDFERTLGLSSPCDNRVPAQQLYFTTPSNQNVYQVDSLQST

[5] = molecular target: Voltage-gated potassium channel subunit beta-2 (Rattus norvegicus) (UniProt P62483); assay: KvBeta enzyme negative modulators, primary screen, biochemical, NADPH fluorescence (AID 622;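 active = fluorescence slope higher than the sample average by over 3 SD, cut at about -0.22 in these data, passing the limit was not always enough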;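 also: slope of raw intensity against log time taken from 70 to 1610 s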); conditions: recombinant KvBeta, 4-cyanobenzaldehyde reduction, at 10 µM, stronger effect = higher value
Chain of Voltage-gated potassium channel subunit beta-2 (Rattus norvegicus) (P62483 whole entry, looked up): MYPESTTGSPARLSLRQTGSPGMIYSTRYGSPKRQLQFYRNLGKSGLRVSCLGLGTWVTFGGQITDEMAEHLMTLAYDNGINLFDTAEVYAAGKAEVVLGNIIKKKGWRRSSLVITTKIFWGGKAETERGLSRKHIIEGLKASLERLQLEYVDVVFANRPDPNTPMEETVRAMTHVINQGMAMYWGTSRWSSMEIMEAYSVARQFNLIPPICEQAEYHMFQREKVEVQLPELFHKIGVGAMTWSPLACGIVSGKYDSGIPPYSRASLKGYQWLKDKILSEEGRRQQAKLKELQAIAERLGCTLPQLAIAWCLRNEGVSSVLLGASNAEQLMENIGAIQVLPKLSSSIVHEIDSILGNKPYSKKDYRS

[6] = molecular target: Voltage-gated potassium channel subunit beta-2 (Rattus norvegicus) (UniProt P62483); assay: KvBeta positive modulators, primary screen, biochemical, NADPH fluorescence (AID 623); conditions: Recombinant KvBeta, NADPH fluorescence decrease slope, 10 min; at 10 µM; stronger effect = lower value;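 also: fluorescence intensity change per second fitted from 20 to 320 s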
[7] = molecular target: Alpha-2C adrenergic receptor (Homo sapiens) (UniProt P18825); assay: modulators of alpha2C/GIRK thallium flux, primary screen, cell-based, HEK293 alpha2C/GIRK1/2 (AID 624;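 active = fluorescence slope after compound addition differing from the mean of all screened samples at 99.7% confidence, in either direction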;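 also: slope of fluorescence ratio to pre-addition baseline per second over 15 to 24 s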); conditions: thallium flux BTC fluorescence, at 10 µM, actives lie on both sides
Chain of Alpha-2C adrenergic receptor (Homo sapiens) (P18825 whole entry, looked up): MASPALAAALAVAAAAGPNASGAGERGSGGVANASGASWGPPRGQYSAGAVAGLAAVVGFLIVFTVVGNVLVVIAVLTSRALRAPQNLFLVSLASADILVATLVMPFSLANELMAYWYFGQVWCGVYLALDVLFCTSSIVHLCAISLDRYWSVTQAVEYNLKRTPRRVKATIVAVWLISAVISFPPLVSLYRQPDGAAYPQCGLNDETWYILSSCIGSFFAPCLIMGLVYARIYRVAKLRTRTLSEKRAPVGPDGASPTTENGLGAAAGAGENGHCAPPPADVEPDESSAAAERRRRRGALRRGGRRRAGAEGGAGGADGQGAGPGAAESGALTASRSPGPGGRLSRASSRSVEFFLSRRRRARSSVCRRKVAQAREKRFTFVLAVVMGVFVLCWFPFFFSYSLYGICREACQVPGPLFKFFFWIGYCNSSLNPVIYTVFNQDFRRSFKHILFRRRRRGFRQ

[8] = inhibitors of larval lipid processing in zebrafish, primary screen, whole organism, PED6 fluorescence, gall bladder and intestine (AID 686;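 active = a full or partial loss of lipid-probe fluorescence in the fish gall bladder, intestine or both, judged by eye; inactive = no fluorescence loss, or compound toxic to the fish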;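 also: larvae 5 to 7 days old with five fish per well; signal comes from phospholipase A2 cleavage of quenched PED6 carried via bile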); conditions: Zebrafish larvae PED6 lipid processing, fluorescence scoring; screened at 20 µM (by protocol)
Procedure, shortened: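 Incubation: overnight exposure of larvae to compound plus PED6 / Test system: live zebrafish larvae aged 5-7 days, whole organism / Amount: 5 larvae per well / Read-out basis: visual per-well fluorescence inhibition score / Signal: visual fluorescence microscopy scoring of gall bladder, gut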

[9] = inhibitors of Chlamydomonas gravitaxis, primary screen, whole organism, Chlamydomonas reinhardtii, WT vs cilia-less mutant, absorbance, 96-well (AID 463189;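 active = inhibition at or above 50% relative to wild type and mutant plate controls; inactive = inhibition below 50%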;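 also: 0% = wild type cc124 cells in DMSO and 100% = ciliumless bld1 mutant cells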); conditions: OD600 absorbance, 2 days, at 10 µM, stronger effect = higher value
[10] = measured here: cell density z-score
[11] = measured here: nuclear c-Myc green intensity z-score
[12] = measured here: nuclear pErk red intensity z-score, stronger effect = higher value

| Compound | cell count [1] | inhibition [1] | inhibition [2] | nuclei count [2] | z-score [3, 10] | z-score [3, 11] | z-score [3, 12] | inhibition [4] | fluorescence slope [5] | NADPH fluorescence slope [6] | slope [7] | outcome [8] | inhibition [9] |
| --- | --- | --- | --- | --- | --- | --- | --- | --- | --- | --- | --- | --- | --- |
| Cc1cc(C)nc(NC2=NCC(=O)N2c2ccccc2)n1 | 599 | -3.5% (inactive) | -130% (inactive) | 136% | 1.19 | -0.204 | -1.47 | 3.97% (inactive) | -0.493 (inactive) | -3.7e-05 (inactive) | 0.00515 (inactive) | inactive | -0.727% (inactive) |
| CCOC(=O)N1CC=C2C(C#N)=C(N)C(C#N)(C#N)[C@H](c3cccs3)[C@H]2C1 | 664 | -14.7% (inactive) | 44.9% (inactive) | 144% | 0.0987 | -0.332 | -1.22 | 11% (inactive) | -0.367 (inactive) | -2e-05 (inactive) | 0.00502 (inactive) | inactive | 26.4% (inactive) |
| CCOc1ccc(-n2c(SCc3ccc(C#N)cc3)nnc2-c2cccnc2)cc1 | 343 | -6% (inactive) | 6.3% (inactive) | 157% | 0.958 | -0.128 | 0.447 | 13.4% (inactive) | -0.421 (inactive) | -0.00013 (inactive) | 0.00481 (inactive) | inactive | -11.3% (inactive) |
| CSc1nc(N)nc(SCC(=O)CC(=O)OC(C)C)c1C#N | 553 | -7.1% (inactive) | -118% (inactive) | 212% | 0.352 | -0.157 | -2.15 | 16.8% (inactive) | -0.372 (inactive) | -4.1e-07 (inactive) | 0.00422 (inactive) | inactive | 11.6% (inactive) |
| Cc1ccc(CC2CC(=O)N(c3ccc4c(c3)OCCO4)C2=O)cc1 (stereo not drawn) | 482 | -11% (inactive) | -17.8% (inactive) | 129% | 1.49 | -1.24 | 0.443 | 15.1% (inactive) | -0.513 (inactive) | -0.000111 (inactive) | 0.00446 (inactive) | inactive | 25.7% (inactive) |
| Cc1cc(=O)oc(C)c1C(=O)NCCNC(=O)c1c(C)cc(=O)oc1C | 496 | -5.9% (inactive) | -127% (inactive) | 140% | 0.642 | -0.299 | 1.3 | -14% (inactive) | -0.534 (inactive) | -3.6e-05 (inactive) | 0.0046 (inactive) | inactive | -8.5% (inactive) |
| CCN1CC2=C(OC(N)=C(C#N)C2c2ccccc2)/C(=C\c2ccccc2)C1 (stereo not drawn) | 489 | -6.9% (inactive) | -190% (inactive) | 174% | 0.232 | -0.856 | 0.432 | 9.61% (inactive) | -0.332 (inactive) | -1.3e-05 (inactive) | 0.00402 (inactive) | active; no signal in intestine only | 14.6% (inactive) |
| CC(=O)N1CCC2(CC1)C(C#N)=C(N)Oc1n[nH]c(C(F)(F)F)c12 | 509 | -9.9% (inactive) | -79.8% (inactive) | 156% | 1.26 | 0.347 | -0.954 | -1.12% (inactive) | -0.349 (inactive) | -1.5e-05 (inactive) | 0.00543 (inactive) | inactive | 10.5% (inactive) |
| CCOc1nc(SCCOc2ccc(C)cc2)nc(N(C)C)n1 | 346 | -10.2% (inactive) | -115% (inactive) | 91.5% | 2.72 | -0.00429 | -0.85 | 22.8% (inactive) | -0.474 (inactive) | 3.1e-05 (inactive) | 0.0074 (inactive) | inactive | 30.3% (inactive) |
| O=C(O)c1cc2n(n1)C(C(F)(F)F)CC(c1ccccc1)N2 (stereo not drawn) | 514 | -9.8% (inactive) | -120% (inactive) | 117% | -1.15 | -0.827 | 0.269 | 3.66% (inactive) | -0.503 (inactive) | -0.000107 (inactive) | 0.00535 (inactive) | inactive | -2% (inactive) |
| CC1(C)Cc2c(c(-c3ccccc3)nc3[nH][nH]c(=O)c23)CO1 | 666 | -17.1% (inactive) | -370% (inactive) | 162% | 0.742 | -0.0557 | 0.36 | -3.98% (inactive) | -0.513 (inactive) | -7.2e-05 (inactive) | 0.00403 (inactive) | inactive | 21% (inactive) |
| Cc1csc2nc(CSc3nc4ccccc4o3)cn12 | 402 | -8.4% (inactive) | -53.8% (inactive) | 108% | 0.0403 | 1.14 | -0.0493 | 3.56% (inactive) | -0.545 (inactive) | -5.7e-05 (inactive) | 0.00434 (inactive) | inactive | 5.29% (inactive) |
| CCOC(=O)c1ccc(NC(=O)Cn2nnc3ccccc32)cc1 | 333 | -8.2% (inactive) | -17.3% (inactive) | 84.8% | 0.667 | 0.595 | -0.72 | 7.48% (inactive) | -0.538 (inactive) | -0.000163 (inactive) | 0.0051 (inactive) | inactive | 37.7% (inactive) |
| CCN(CC)S(=O)(=O)c1ccc2c(c1)c(C(=O)O)cn2C | 435 | -15.2% (inactive) | -25.4% (inactive) | 114% | 0.944 | -0.275 | -1.67 | 24.4% (inactive) | -0.568 (inactive) | -6e-05 (inactive) | 0.00489 (inactive) | inactive | 22.9% (inactive) |
| c1cc(-c2nnc3sc(C4CCCCC4)nn23)ccn1 | 660 | -3% (inactive) | -26.6% (inactive) | 150% | 0.217 | -0.0752 | 0.0462 | -7.86% (inactive) | -0.419 (inactive) | -0.00016 (inactive) | 0.00483 (inactive) | inactive | 70.8% (active) |
| CCOC(=O)c1cnc(SC2CC(=O)N(c3cccc(OC)c3)C2=O)nc1N (stereo not drawn) | 591 | -4.7% (inactive) | -23.7% (inactive) | 155% | 0.0661 | -0.104 | -0.161 | -8.76% (inactive) | -0.317 (inactive) | -9.7e-06 (inactive) | 0.00504 (inactive) | inactive | -8.83% (inactive) |
| N#Cc1c(N)nc(SCc2ccccn2)c(C#N)c1-c1cccs1 | 526 | -6.5% (inactive) | -189% (inactive) | 176% | 0.739 | 1.34 | -0.969 | 4.25% (inactive) | -0.289 (inactive) | 1.5e-05 (inactive) | 0.00485 (inactive) | inactive | 1.02% (inactive) |
| Cc1onc(-c2ccccc2Cl)c1C(=O)N1CCN(c2nc3ccccc3s2)CC1 | 340 | -8.1% (inactive) | -48.8% (inactive) | 168% | 1.76 | -0.608 | -1.2 | 25.4% (inactive) | -0.417 (inactive) | -0.000136 (inactive) | 0.00481 (inactive) | inactive | 13% (inactive) |
| CCn1c(SCC(=O)O)nc2sc3c(c2c1=O)CCC3 | 664 | -3.3% (inactive) | 9.9% (inactive) | 171% | -0.751 | -1.02 | -0.615 | 2.71% (inactive) | -0.405 (inactive) | -5.6e-05 (inactive) | 0.00483 (inactive) | inactive | -0.935% (inactive) |
| Cc1nnc2n(-c3ccccc3)c(=O)c3c4c(sc3n12)COC(C(C)C)C4 (stereo not drawn) | 542 | -6.5% (inactive) | -106% (inactive) | 177% | -0.97 | 1.36 | -0.55 | -0.608% (inactive) | -0.357 (inactive) | -2.6e-05 (inactive) | 0.00506 (inactive) | inactive | -3.02% (inactive) |
| Cc1ccc(N(CC(=O)O)C2SC(=O)NC2=O)cc1 (stereo not drawn) | 529 | -12.4% (inactive) | -72.5% (inactive) | 142% | 0.0556 | 0.578 | -1.85 | 18.2% (inactive) | -0.507 (inactive) | -2.2e-05 (inactive) | 0.00492 (inactive) | inactive | 31.2% (inactive) |
| CCOC(=O)C1=C(c2ccccc2)NC(SCC(=O)Nc2ccccc2C)=C(C#N)C1c1ccco1 (stereo not drawn) | 433 | -4.2% (inactive) | -136% (inactive) | 166% | -0.18 | -0.317 | -0.0556 | -0.159% (inactive) | -0.408 (inactive) | -6.1e-05 (inactive) | 0.0072 (inactive) | inactive | 0.63% (inactive) |
| CCOC(=O)c1[nH]c2cc3c(cc2c1NC(=O)CN1CCC(C)CC1)OCO3 | 554 | -1.1% (inactive) | -6.5% (inactive) | 155% | -0.767 | 1.52 | -0.0577 | 1.6e-07% (inactive) | -0.27 (inactive) | 6.7e-06 (inactive) | 0.00467 (inactive) | inactive | -6.78% (inactive) |
| OC1(c2cccc(C(F)(F)F)c2)CCN(c2ncnc3c2[nH]c2ccccc23)CC1 | 447 | -2.9% (inactive) | -95% (inactive) | 165% | -0.506 | 1.11 | -2.96 | 34.7% (inactive) | -0.454 (inactive) | -5.6e-05 (inactive) | 0.0037 (inactive) | inactive | 19.3% (inactive) |
| CC(=O)Nc1cnc2ccccc2n1 | 626 | -12.5% (inactive) | 17.9% (inactive) | 160% | -0.876 | 0.21 | 0.164 | -6.06% (inactive) | -0.397 (inactive) | -5.9e-05 (inactive) | 0.00508 (inactive) | inactive; toxic | -0.95% (inactive) |
| CCCOc1ccc(/C(O)=C2/C(=O)C(=O)N(CCCn3ccnc3)C2c2cccs2)cc1 (stereo not drawn) | 537 | -14.3% (inactive) | -124% (inactive) | 150% | -0.681 | -0.103 | 0.12 | -18.6% (inactive) | -0.495 (inactive) | -3.4e-05 (inactive) | 0.00501 (inactive) | inactive | 0.323% (inactive) |
